Laboratory results: ChEMBL document CHEMBL1128670, “Hypoxia-selective antitumor agents. 11. Chlorambucil N-oxide: a reappraisal of its synthesis, stability, and selective toxicity for hypoxic cells” (J Med Chem, 1995)
pIC50: −log10 of the molar value.

Columns and labels:
[1] = test system: CHO-AA8; test: Activity to reduce the surviving fraction to 10% (CT10) was used as an inverse measure of cytotoxic potency in aerobic conditions; type: functional, Cricetulus griseus
Method in brief: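 Clonogenic survival assay in magnetically stirred 10 mL suspensions of late-log AA8 cells (10⁶/mL) under continuous gassing with 5% CO₂ in air. Samples were removed periodically during drug exposure. CT₁₀ is the concentration × time giving 10% surviving fraction, used as an inverse measure of cytotoxicity.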

[2] = test system: CHO-AA8; test: Growth inhibition activity was measured in repair proficient AA8 cells under aerobic conditions (4 hours drug exposure); type: functional, cell-based; settings: Cricetulus griseus, CHO-AA8, 4 h
[3] = test system: UV4; test: Growth inhibition activity was measured in repair deficient UV4 cells under aerobic conditions (4 hours drug exposure); type: functional, cell-based; settings: Cricetulus griseus, UV4, 4 h
[4] = Ratio of activities reducing surviving fraction to 10% (T10) under aerobic vs hypoxic conditions; type: functional
Method in brief: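 Late-log AA8 cells (10⁶/mL) in stirred 10 mL suspensions were gassed continuously with 5% CO₂ in air or in N₂, with periodic sampling for clonogenic survival. The time to 10% survival (T₁₀) was found under each gas at the same drug concentration. The value is the mean of air/N₂ T₁₀ ratios; errors are ranges (two determinations) or standard errors.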

Compound | CT10 [1] | pIC50 [2] | pIC50 [3] | Ratio [4]
O=C(O)CCCc1ccc(NCCCl)cc1 | 2080 µM·h | < 3.60 | 4.05 | 1.26
O=C(O)CCCc1ccc(N(CCCl)CCCl)cc1 [CHLORAMBUCIL] | 85.2 µM·h | 4.42 | 5.92 | 1.28
O=C(O)CCCc1ccc(N(CCCl)OCCCl)cc1 | >2400 µM·h | 3.34 | 3.75 | 
